Screening results (PubChem)
In the library only some 1.7% were active in any assay of this set; here they are far more common.
HNF4A DNA FP: change in binding of human HNF4 alpha to DNA; HNF4a-FITC DNA binding, fluorescence polarization, 1 h; hit rate 0.3% among 360,000; activity change, % at 10 µM; P41235; in the data active = activity change above about 30%, passing the limit was not always enough
CSN inh: blocks human CSN-mediated cullin deneddylation; Q92905; Purified CSN, SCF-Nedd8-OG deneddylation, fluorescence polarization; inhibition, % at 12.5 µM; hit rate 0.38% among 360,000;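 active = pattern-corrected inhibition above about 35%, with an unprinted fluorescence ratio check between 0.5 and 1.5, limit read from the data, passing the limit was not always enough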
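Assay system: purified human Csn5 enzyme expressed in HEK293T cells; Input: 0.24 nM Csn5 enzyme, final concentration; Reagent: 10 nM SCFSkp2-Nedd8OG; Compound dosing: 12.5 µM single point; Times: reaction 90 min, room temperature; Technique: fluorescence polarization readout.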
Rev-erbA mod: Rev-erb alpha (human) modulation | P20393 | Rev-erbα–FITC-DNA binding, fluorescence polarization, 90 min | activity, % at 10 µM | hit rate 0.79% among 370,000 | AID 1259318;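 active = activity above about 14%, limit read from the data; passing the limit was not always enough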
TPT1 inh: C. albicans TPT1 enzyme inhibition | recombinant caTPT1, FP RNA substrate dephosphorylation | inhibition, % at 5 µM | hit rate 0.81% among 300,000 | AID 1962;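 active = inhibition above the mean of all tested compounds plus 3 SD, set per screening campaign, cut at about 24% in these data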
CSN deneddyl val: validation of inhibitors of human CSN-mediated cullin deneddylation; inhibition, % at 16.6 µM; hit rate 62% among 540; shares compounds with CSN inh; Csn5 deneddylation of SCF-Nedd8OG, fluorescence polarization, 90 min; in the data active = inhibition above about 50%
MMP-2 counter: counter-screen for CSN deneddylation inhibitors: human MMP-2 inhibition | shares compounds with CSN inh | recombinant MMP-2, FRET substrate fluorescence, 60 min | inhibition, % at 16.6 µM | hit rate 33% among 540 | AID 720655;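 active = corrected plate-normalized z-score of 5 or more, or -5 or less, or inhibition of 15% or more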
Target sequence (P08253 whole entry, looked up): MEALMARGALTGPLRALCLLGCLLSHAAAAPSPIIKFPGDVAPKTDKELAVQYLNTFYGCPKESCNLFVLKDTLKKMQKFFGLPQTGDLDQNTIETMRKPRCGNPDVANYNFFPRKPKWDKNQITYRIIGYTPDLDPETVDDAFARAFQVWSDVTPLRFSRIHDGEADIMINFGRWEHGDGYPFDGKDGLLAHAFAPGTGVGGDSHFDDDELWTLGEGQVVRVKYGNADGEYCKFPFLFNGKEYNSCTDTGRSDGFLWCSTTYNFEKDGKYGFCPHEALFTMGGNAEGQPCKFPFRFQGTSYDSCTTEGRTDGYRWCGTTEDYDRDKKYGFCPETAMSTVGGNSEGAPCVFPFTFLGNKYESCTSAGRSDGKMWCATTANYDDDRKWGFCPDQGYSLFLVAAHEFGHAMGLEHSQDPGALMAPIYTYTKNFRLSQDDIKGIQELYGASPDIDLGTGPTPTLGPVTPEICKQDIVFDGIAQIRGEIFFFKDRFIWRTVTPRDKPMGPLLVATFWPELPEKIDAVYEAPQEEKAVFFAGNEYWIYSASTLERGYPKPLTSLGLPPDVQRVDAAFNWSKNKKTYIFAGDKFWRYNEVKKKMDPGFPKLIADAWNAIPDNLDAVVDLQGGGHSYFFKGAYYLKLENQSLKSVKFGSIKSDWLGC
Thrombin cntr: counter-screen for CSN deneddylation inhibitors: bovine thrombin inhibition | shares compounds with CSN inh | bovine thrombin cleavage of Ub4-pepOG, fluorescence polarization | inhibition, % at 16.6 µM | hit rate 49% among 540 | AID 720656;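 active = inhibition at or above a set limit, with a fluorescence interference ratio between 0.5 and a set maximum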
HNF4a DNA conf: change in binding of human HNF4 alpha to DNA, retest. shares compounds with HNF4A DNA FP. HNF4A-FITC DNA binding, fluorescence polarization, 1 h. activity change, % at 12.5 µM. hit rate 99% among 210; call rule not given here
Rev-erbA confirm: Rev-erb alpha (human) modulation, hit confirmation. shares compounds with Rev-erbA mod. Rev-erb alpha FITC-DNA binding, fluorescence polarization, 90 min. activation, % at 25 µM. hit rate 61% among 3,000. AID 1259319;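 active = activation at or above a set limit, or at least 3 SD above the negative control mean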
A number is an active result; – = inactive; · = no result given.

SMILES | HNF4A DNA FP | CSN inh | Rev-erbA mod | TPT1 inh | HNF4a DNA conf | others
COc1ccc(NC(=O)CSc2nnc(-c3cccs3)n2N)c(OC)c1 | – | – | 13 | – | · | Rev-erbA confirm=–
O=C(Nc1ccc2oc(-c3ccncc3)nc2c1)c1ccc2c(c1)OCO2 | 65.6 | 111.2 | – | – | 168.8
Cc1ccc2[nH]c(=O)c(CN(CCc3ccccc3)C(c3nnnn3Cc3ccco3)C(C)C)cc2c1 (centres undefined) | – | 38.1 | – | – | · | CSN deneddyl val=87.8;MMP-2 counter=–;Thrombin cntr=–
O=C(Nc1ccc(Cl)cc1)N(CCCN1CCOCC1)Cc1cccs1 | – | – | – | – | ·
O=C(Nc1ccccc1C(F)(F)F)OC1CC2CC1[C@H]1CCCCN1C2 (some centres undefined) | · | · | – | · | ·
COc1ccc(-c2c(C#N)c(SCC(=O)Nc3ccccc3)nc3c2CCCC3)cc1 | – | – | 44.5 | – | · | Rev-erbA confirm=28.9
N#Cc1nc(-c2ccc(OCc3ccc(Cl)cc3)cc2)oc1N1CCC(C(N)=O)CC1 | – | – | – | – | ·
N=c1n(CC(=O)c2ccc([N+](=O)[O-])cc2)c2ccccc2n1Cc1ccc(Cl)cc1 | 39.7 | – | – | – | 118.8
CCOC(=O)C1=CCN(S(=O)(=O)c2ccc(Cl)cc2)C1c1cccc(Br)c1 (centres undefined) | · | · | – | · | ·
CC(C)[C@H](NC(=O)OC(C)(C)C)c1cc(C(=O)N[C@@H](C)c2ccccc2)c(N)s1 | 40.6 | – | – | · | 37.0
N=c1n(CC(=O)c2ccc([N+](=O)[O-])cc2)c2ccccc2n1Cc1ccccc1 | 67.6 | – | – | – | 106.9
Fc1cccc(Cc2c(-c3ccco3)nc3c4ccccc4ccn23)c1 | – | 49.0 | – | · | · | CSN deneddyl val=69.5;MMP-2 counter=–;Thrombin cntr=19.7
COc1cc(/C=N/NC(=O)c2cccnc2)ccc1OCC(=O)Nc1ccccc1Cl | 47.8 | 145.7 | – | – | 123.6
CN(C)[C@@H]1C(=O)C(C(=O)NCN2CCCC2)=C(O)[C@@]2(O)C(=O)C3=C(O)c4c(O)cccc4[C@@](C)(O)[C@H]3C[C@@H]12 | · | · | – | · | ·
COc1ccccc1OCC(=O)Nc1ccc(-c2nnc(-c3ccco3)o2)cc1 | – | – | – | – | ·
CCN1/C(=C/c2ccc3cc(C)ccc3[n+]2CC)Sc2cc(C)c(C)cc21 | 106.9 | 50.2 | 20.2 | · | · | CSN deneddyl val=–;MMP-2 counter=–;Thrombin cntr=–;Rev-erbA confirm=22.0
O=C(c1ccccc1OCc1ccccc1)N(Cc1ccccn1)CC1CCCO1 (centres undefined) | · | · | – | · | ·
CCc1ccc(NC(=O)c2sc3nc(C)nc(N4CCN(c5ccccn5)CC4)c3c2C)cc1 | – | – | 28.4 | – | · | Rev-erbA confirm=21.5
CC(C)(C)OC(=O)[C@H](Cc1ccccc1)NC(=O)c1ncn2c1c(=O)[nH]c1ccc(Br)cc12 | – | – | 168.3 | · | · | Rev-erbA confirm=–
O=[N+]([O-])c1ccc(NN=Cc2ccccc2)nc1 | – | – | – | · | ·
CCOC(=O)c1cc(C)sc1/N=C/C1C(=O)CC(C)(C)CC1=O | – | – | – | – | ·
CCOC(=O)Nc1cc(=O)c([N+](=O)[O-])c(N)[nH]1 | · | · | – | · | ·
COc1ccc(OC)c(/C=N\NC(=O)c2cc3c(ccc4ccccc43)o2)c1 | – | – | – | – | ·
CCOC(=O)N1CCN(S(=O)(=O)c2ccc(C(=O)Nc3sc4c(c3C(=O)OC)CCN(C)C4)cc2)CC1 | – | – | – | – | ·
Cc1cc(C(=O)NN=Cc2cccc(O)c2)n[nH]1 | · | · | – | · | ·
SMILES | HNF4A DNA FP | CSN inh | Rev-erbA mod | TPT1 inh | HNF4a DNA conf | others
C/C(=N\NC(=O)c1ccc([N+](=O)[O-])cc1)c1cc2ccccc2oc1=O | – | – | – | – | ·
COc1ccc(N=NC2=C(O)CC(C)(C)CC2=O)cc1 | – | – | – | – | ·
Cc1nc(N2CCN(c3ccccn3)CC2)c2c(C)c(C(=O)Nc3ccc(F)cc3Cl)sc2n1 | – | – | 34.0 | – | · | Rev-erbA confirm=19.9
CO[C@H]1C[C@@H](O[C@@H]2/C(C)=C/C[C@@H]3C[C@@H](C[C@]4(CC[C@H](C)[C@@H](C5CCCCC5)O4)O3)OC(=O)[C@@H]3C=C(C)/C(=N/O)[C@H]4OC/C(=C\C=C\[C@@H]2C)[C@]43O)O[C@@H](C)[C@H]1O | · | · | – | · | ·
Cc1cc2c(=Cc3ccc(N(C)C)cc3)c3ccccc3n2[n+]1C | – | 86.3 | – | · | · | CSN deneddyl val=–;MMP-2 counter=–;Thrombin cntr=60.1
CN(C)c1ccc(C=c2c3cc(O)ccc3n3c2cc(-c2ccccc2)[n+]3C)cc1 | – | 137.8 | 22.3 | · | · | CSN deneddyl val=–;MMP-2 counter=100.2;Thrombin cntr=68.0;Rev-erbA confirm=–
CCOC(=O)c1sc2nc(C)[nH]c(=S)c2c1C | – | – | 62 | · | · | Rev-erbA confirm=19
CC(=O)Nc1sc2c(c1-c1nc3ccccc3s1)CCN(C(C)C)CC2 | · | · | – | · | ·
N[C@@H](CS)C(=O)O | · | · | – | · | ·
Cc1cc(=O)oc2cc(OCC(=O)c3ccc4c(c3)NC(=O)CO4)ccc12 | 161.0 | 75.9 | – | – | 45.5
O=C(c1ccc([N+](=O)[O-])s1)N1CCc2ccccc21 | 66.7 | – | – | – | 52.9
O=C1c2ccccc2C(=O)c2c(/C=C/N3CCCCC3)ccnc21 | – | – | – | · | ·
Cc1ccc(NC(=O)c2ccc(NCC3CCCO3)c([N+](=O)[O-])c2)cc1Cl (centres undefined) | 36.9 | 40.8 | – | – | 53.7
OC(COc1ccc(C2C=CCC2)cc1)CN1CCCCC1 (centres undefined) | 41.7 | – | – | – | 39.2
C=CC(=O)NC1CCCCN(C)C1=O (centres undefined) | · | · | – | · | ·
CCOC(=O)c1c(-c2ccc(-c3ccccc3)cc2)csc1NC(=O)c1cccc(N2C(=O)CCC2=O)c1 | – | – | 42.6 | – | · | Rev-erbA confirm=29.2
Cc1c(N=C/C=C2\N(C)c3ccccc3C2(C)C)c(=O)n(-c2ccccc2)n1C | – | – | – | – | ·
Oc1ccc(C2=Nn3c(nnc3-c3ccco3)SC2)cc1O | – | 37.6 | – | – | · | MMP-2 counter=31.0;Thrombin cntr=–
O=[N+]([O-])c1ccc(N/N=C/c2sc(N3CCOCC3)nc2-c2ccccc2)c(S(=O)(=O)Nc2ccccc2Cl)c1 | 60.3 | 51.5 | 24.0 | · | · | CSN deneddyl val=82.9;MMP-2 counter=–;Thrombin cntr=36.1;Rev-erbA confirm=–
Cc1ccc(OCC(=O)O/N=C(\N)c2ccncc2)cc1C | – | – | 22.5 | – | · | Rev-erbA confirm=–
CC(C)(C)C(=O)OCc1nc(-c2ccc(F)cc2)cs1 | – | – | – | – | ·
COC(=O)CN1C(=S)N(c2ccc(OC)cc2)C(=O)/C1=C/c1ccc(OC)cc1 | – | – | – | – | ·
COCCN1C(=O)CCC1(C)C(=O)NC1CCCC1 (centres undefined) | – | – | – | · | ·
